PGC1a acetyl inh – modulators of PGC1a acetylation; U2OS PGC1a acetylation, AlphaScreen anti-acetyl-lysine; with virally co-expressed GCN5 acetyltransferase; inhibition, % at 15.6 µM; 350,000 compounds, 0.17% hits; AID 651687;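 active = every replicate shows inhibition of at least 40%; inconclusive = mean inhibition at least 40% but some replicate below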;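 note: 0% = neutral control wells and 100% = positive control wells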
GSIS activator – primary screen for activators of insulin secretion dependent on glucose, INS-1E cells, GLuc reporter luminescence; INS-1E GLuc reporter insulin secretion, 2-3 h; activation, % at 16.6 µM; 370,000 compounds, 0.61% hits;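 active = lowest replicate activation of at least 40%, so every replicate reaches that level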;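 note: 0% = median of neutral control wells and 100% = median of IBMX positive control wells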
PAX8 inh HTS – PAX8 transcriptional activity inhibition | 360,000 compounds, 1.2% hits | RMG-I TPO-luciferase reporter, SteadyGlo, 24 h | inhibition, % at 12.6 µM;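 active = mean replicate inhibition at least 60% with every replicate also reaching 60%; inconclusive = only one of the two criteria is met; inactive = mean below 60% and not all replicates reaching 60%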;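 note: luciferase light reporting Pax8 driven TPO promoter activity; plate controls were median of neutral control wells for no effect and mitoxantrone controls for full effect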
EWS-Fli block – blocks EWS/Fli oncoprotein-driven transcription. A673 NR0B1-luciferase reporter, viability-normalised. inhibition, % at 12.6 µM. AID 651661. 350,000 compounds, 0.67% hits;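 active = mean inhibition of at least 50% after viability correction, with every replicate also passing that limit; inconclusive = mean reaches 50% but only one of two replicates passes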;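 note: firefly luciferase signal divided by Alamar Blue viability fluorescence both relative to DMSO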
Xi reactivation – activators of X-chromosome reactivation in mouse fibroblasts | 360,000 compounds, 0.055% hits | XiGFP mouse fibroblasts, % GFP-positive cells imaging, 3 d; cells co-treated with 5-aza-dC sensitizer; scaled so ellipticine positive control = 100% | activation, % at 7.58 µM | AID 743238;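 active = mean normalized replicate activation at least 10% and every replicate at or above 10%; inconclusive = only one of the two criteria met; inactive = mean below 10% and not all replicates reach 10%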;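 note: 0% = median of on-plate neutral control wells and 100% = ellipticine 6 µM median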
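Material: XiGFP fibroblasts, SV40-immortalized. Buffer or medium: DMEM plus 5-aza-dC sensitizer. Compound: single concentration per compound, delivered by pin transfer. Times: 3 days compound exposure. Controls: ellipticine 6 µM.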
AF4-AF9 inh – MLL-AF4/AF9 protein interaction inhibition | 350,000 compounds, 0.47% hits | AlphaScreen, biotin-AF4 peptide binding to FLAG-AF9 | inhibition, % at 10 µM;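 active = every replicate reaching a set inhibition limit, whatever the replicate mean, cut at about 25% in these data; inconclusive = mean inhibition reaches that limit but some replicates miss it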;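 note: 0% = plate neutral control median and 100% = total signal loss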
Target sequence (P42568 whole entry, looked up): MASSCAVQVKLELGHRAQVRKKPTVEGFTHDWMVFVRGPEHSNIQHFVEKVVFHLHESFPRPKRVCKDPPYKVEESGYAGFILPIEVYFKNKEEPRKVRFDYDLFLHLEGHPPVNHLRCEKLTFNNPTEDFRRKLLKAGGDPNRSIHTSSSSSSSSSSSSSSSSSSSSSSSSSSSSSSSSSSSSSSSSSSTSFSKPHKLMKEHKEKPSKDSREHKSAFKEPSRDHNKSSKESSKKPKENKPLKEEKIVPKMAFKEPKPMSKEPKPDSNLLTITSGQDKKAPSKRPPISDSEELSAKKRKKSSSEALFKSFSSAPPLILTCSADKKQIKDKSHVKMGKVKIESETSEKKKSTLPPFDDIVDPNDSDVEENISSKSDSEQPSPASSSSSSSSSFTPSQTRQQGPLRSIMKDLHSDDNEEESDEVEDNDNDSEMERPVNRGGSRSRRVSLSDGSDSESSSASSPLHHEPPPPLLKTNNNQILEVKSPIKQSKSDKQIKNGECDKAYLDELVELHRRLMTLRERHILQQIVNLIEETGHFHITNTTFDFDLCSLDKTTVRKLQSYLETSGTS
Numbers without * were called inactive; ? = inconclusive; · = no result given; ! = a repeat was not active. An excerpt weighted towards active compounds, which were near 2.1% of everything screened.

SMILES | PGC1a acetyl inh | GSIS activator | PAX8 inh HTS | EWS-Fli block | Xi reactivation | AF4-AF9 inh
CN(C)c1ccc(/C=N/NC(=O)c2ccccc2Cl)cc1 | -2 | 52* | -49 | 12 | 1 | 8
COc1cccc2c1C(CCCC(=O)O)CCC2 (centres undefined) | -2 | 27 | -13 | 2 | 0 | -3
O=C(Nc1cccc(Cl)c1)Nc1nnc(-c2ccncc2)s1 | · | -7 | 104* | 2 | 0 | 0
CCCN(CCC)Cc1c(C(=O)N/N=C/C(C)=C\c2ccco2)nnn1-c1nonc1N | · | -1 | 93* | 13 | 0 | 7
COc1ccc(-c2cnc(N)nc2-c2ccc(OCc3ccccc3)cc2O)cc1 | -3 | 5 | 7 | 9 | 1 | 2
O=C(NCc1ccc(F)cc1F)[C@@H]1CCCN1C(=O)[C@@H]1CCCN1 | · | -3 | 80* | 5 | 1 | -2
CCc1ccc(C(=O)COC(=O)C(Cc2ccccc2)NC(=O)C2CCC(C)CC2)cc1 (centres undefined) | 0 | 48* | 14 | · | · | ·
CC(C)c1ccc(NC(=O)C[C@H]2CC[C@H]3[C@@H](COc4ccc(NC(=O)c5ccno5)cc4C(=O)N3C)O2)cc1 | · | -17 | 24 | 14 | 0 | 3
Cc1cccc(-c2noc(CN(C(=O)c3ccc4c(c3)OCO4)C(C)C)n2)c1 | -3 | · | · | · | · | ·
COc1ccc(S(=O)(=O)N2CCCCN3[C@H](CO)[C@H](c4ccc(C#CC(C)C)cc4)[C@H]3C2)cc1 | -11 | -25 | 77* | 35 | 0 | 1
CN1CCN(C(=S)c2cn(Cc3ccc(Br)cc3)c3ccccc23)CC1 | -8 | -39 | 16 | 4 | 0 | 27*
O=C(NCC[C@H]1CC[C@@H](NS(=O)(=O)c2cccc(F)c2)[C@H](CO)O1)Nc1cc(F)ccc1F | 0 | -5 | -15 | -5 | 1 | 2
Fc1ccc(CCNC(=S)Nc2ccc(F)cc2)cc1 | · | · | -75 | -52 | 0 | 2
COc1ccc(CN(C)C[C@@H]2Oc3ccc(NC(=O)CCC(F)(F)F)cc3CC(=O)N([C@@H](C)CO)C[C@@H]2C)cc1 | -3 | -7 | -16 | 0 | 0 | -2
Cc1ccc(NCCN(C)C)c2c(=O)c3cc(O)ccc3sc12 | -48 | 109 | -13 | 52* | 0 | 39*
Cc1ccc(N(CCC#N)C(=O)CCl)cc1C | 20 | 1 | ? | 72* | 0 | -4
COc1cccc(S(=O)(=O)N(C)C[C@@H]2Oc3ncc(C#CCN(C)C)cc3C(=O)N([C@@H](C)CO)C[C@@H]2C)c1 | 1 | 26 | · | 10 | -1 | -2
O=c1c2cccnc2n(-c2ccccc2)n1Cc1ccc(Cl)cc1 | 101* | 1 | -2 | -1 | 0 | -2
COc1ccc2c3c(n(C)c2c1)[C@H](CO)N(CC1CC1)CC31CN(Cc2ccc(F)cc2)C1 | 0 | -2 | -21 | -3 | 0 | 31*
COCC(=O)Nc1ccc2c(c1)C(=O)N(C)[C@@H]1CC[C@@H](CC(=O)NCCc3ccncc3)O[C@@H]1CO2 | -4 | 6 | -2 | 0 | 0 | -1
O=C(CCN1C(=O)/C(=C\c2cccc(Br)c2)SC1=S)NCCCN1CCOCC1 | -5 | 7 | 11 | 17 | 0 | 5
CC(C)NC(=O)Nc1ccc2c(c1)CC(=O)N(C)C[C@H](C)[C@H](CN(C)S(C)(=O)=O)O2 | · | -4 | · | · | 0 | ·
CCCCCCCCCCCCCCCC[n+]1cccc2ccccc21 | · | 159* | 109* | 89* | 0 | 26*
O=C(C[C@@H]1C=C[C@H](NS(=O)(=O)c2ccccc2)[C@@H](CO)O1)N1CCN(c2ccccc2)CC1 | 4 | 8 | 20 | · | 0 | ·
COCc1nnc(NC(=O)CCS(=O)(=O)c2ccccc2)s1 | -9 | 0 | 66* | -9 | 0 | -2
SMILES | PGC1a acetyl inh | GSIS activator | PAX8 inh HTS | EWS-Fli block | Xi reactivation | AF4-AF9 inh
COc1ccc(N2c3ccccc3CN(Cc3ccccc3)[C@@H](C)[C@H]2Cc2cccnc2)cc1 | -20 | -9 | 1 | 6 | 0 | 25*
COc1ccc(S(=O)(=O)Nc2ccc3c(c2)[C@H]2C[C@@H](CC(=O)NCC4CC4)O[C@H](CO)[C@H]2O3)cc1 | 2 | 5 | -7 | 10 | 0 | 15
COc1ccccc1NC(=O)N1C[C@@H]2[C@H](c3ccccc31)[C@@H](CO)N2C(=O)c1ccccc1 | -4 | 9 | -3 | 7 | 0 | 3
Cc1cc(C)cc(Oc2ccc(N)cc2)c1 | 36 | 5 | · | · | · | ·
C[C@H]1CN([C@@H](C)CO)C(=O)c2cccc(NC(=O)Nc3ccc4c(c3)OCO4)c2O[C@@H]1CN(C)C(=O)Nc1ccccc1 | -14 | -4 | -8 | 0 | -1 | ·
C[C@H](CO)N1C[C@H](C)[C@@H](CN(C)Cc2ccc(C(F)(F)F)cc2)Oc2ccc(NC(=O)CCCCCC(=O)Nc3ccccc3N)cc2C1=O | 8 | 1 | -11 | -15 | 0 | 1
Cc1ccccc1S(=O)(=O)N1C[C@H](O)COC[C@H]2O[C@H](CC(=O)N3CCOCC3)CC[C@@H]21 | 6 | 2 | -12 | -4 | 0 | -2
CNC[C@H]1Oc2cc(C#CC(C)(C)O)ccc2S(=O)(=O)N([C@H](C)CO)C[C@@H]1C | 3 | 8 | · | -3 | 0 | -1
CCSc1nc2sc3c(c2c(=O)n1CC)CC(C)(C)OC3 | -7 | · | · | · | · | ·
Cc1c(N/N=C(\C#N)C(=O)c2ccc(Cl)cc2)c(=O)n(-c2ccccc2)n1C | · | -14 | 64* | · | 1 | ·
O=[N+]([O-])c1ccc(-c2nc(C(Cl)Cl)c3ccccc3n2)cc1 | 3 | 1 | 3 | 67* | 1 | -2
O=C(Cc1ccccc1)N1C[C@@H]2[C@H](c3ccccc31)[C@@H](CO)N2C(=O)Cc1ccccc1 | 11 | -4 | 22 | 3 | 0 | -1
Cc1ccccc1-c1ccc(C2[C@@H]3CN(C(=O)c4ccc(F)cc4)C[C@H]2N3)cc1 (some centres undefined) | -11 | -12 | 65*! | -3 | 0 | -3
COc1ccc(C(NC(=O)C(C)C)c2ccc3cccnc3c2O)cc1 (centres undefined) | 30 | 20 | ? | 32 | 0 | -3
COc1ccc(NC(=O)N(C)C[C@@H]2Oc3c(NS(=O)(=O)c4ccc(F)cc4)cccc3C(=O)N([C@@H](C)CO)C[C@@H]2C)cc1 | -1 | -19 | 1 | 0 | -1 | ·
C=CCC[C@H](Cc1ccc(F)cc1)C(=O)OC[C@@H](Cc1c[nH]c2ccccc12)NC(=O)[C@H](CC=C)CC(=O)NCCO | -14 | -31 | 28 | -2 | 0 | ·

Screening results deposited in PubChem BioAssay by Broad Institute.
